Assay [1] has as its target D(2) dopamine receptor (Rattus norvegicus, UniProt P61169). Put plainly: Inhibitory concentration against radioligand [3H](-)-sulpiride binding to Dopamine receptor D2 in rat. The essentials: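 Striatal membranes from male Wistar rats (200–250 g), homogenized in 50 mM Tris/HCl pH 7.7, washed by repeated 50000g spins. Filtration on PEI-soaked glass-fiber filters, then scintillation counting. IC50 by nonlinear curve fitting, duplicate determinations.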

In assay [2] the target is Sigma non-opioid intracellular receptor 1 (Rattus norvegicus, UniProt Q9R0C9). Nature of the assay: Inhibitory concentration against radioligand [3H]3-PPP binding to Sigma opioid receptor type 1 in rat brain membrane. Type of assay: cell membranes. The essentials:
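Rat whole-brain membranes from male Wistar rats (200–250 g), homogenized in 50 mM Tris/HCl pH 7.7, washed by repeated 50000g spins. Incubated with 2 nM [3H]-(+)-3-PPP and at least five concentrations of unlabeled drug. Filtered on polyethylenimine-soaked glass-fiber filters and counted by scintillation. IC50 from nonlinear curve fitting of competition data, duplicate determinations.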

The species named for assay [3] is Mus musculus. Nature of the assay: Effective dose against (+)-SKF-10047-induced stereotyped behavior in mice was determined. Type of assay: functional. A digest of the protocol:
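Male ICR mice (25–30 g, 10 per group) acclimatized at least 1 h. Test drug given orally 30 min before (+)-SKF10,047 30 mg/kg ip. Stereotypy scored on a 0–5 scale from 10 min post-injection, every 5 min for 40 min. Vehicle plus three doses were tested. Total score expressed as percent of control, and ED25 derived.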

Bounds are passed on as bounds.

Sequence of Sigma non-opioid intracellular receptor 1 (Q9R0C9 whole entry): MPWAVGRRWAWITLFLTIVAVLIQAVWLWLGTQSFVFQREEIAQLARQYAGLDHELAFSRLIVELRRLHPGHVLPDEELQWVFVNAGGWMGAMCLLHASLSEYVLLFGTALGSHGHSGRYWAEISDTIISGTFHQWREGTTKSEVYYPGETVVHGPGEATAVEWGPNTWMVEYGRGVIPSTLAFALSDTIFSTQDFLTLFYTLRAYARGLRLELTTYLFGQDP
Sequence of D(2) dopamine receptor (P61169 whole entry): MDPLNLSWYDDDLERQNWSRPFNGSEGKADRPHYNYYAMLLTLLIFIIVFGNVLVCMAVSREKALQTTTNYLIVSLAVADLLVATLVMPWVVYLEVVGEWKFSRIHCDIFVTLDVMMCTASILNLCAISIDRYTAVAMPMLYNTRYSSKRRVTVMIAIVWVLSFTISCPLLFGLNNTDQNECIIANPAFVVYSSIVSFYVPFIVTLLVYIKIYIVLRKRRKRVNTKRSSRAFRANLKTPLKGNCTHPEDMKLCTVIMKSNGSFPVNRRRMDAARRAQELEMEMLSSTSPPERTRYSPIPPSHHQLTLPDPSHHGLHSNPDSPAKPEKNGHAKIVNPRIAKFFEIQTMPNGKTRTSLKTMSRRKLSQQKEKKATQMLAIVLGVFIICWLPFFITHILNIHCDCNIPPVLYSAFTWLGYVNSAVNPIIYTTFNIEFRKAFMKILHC

`COc1cccc(CCN2CCCC2)c1OCCc1ccccc1` gave an IC50 in assay [1] above 1000 nM.

Molecule `CCCN(CCC)CCc1ccc(OC)cc1OCCc1ccccc1` displayed an IC50 in assay [1] above 1000 nM.

`CCCN(CCC)CCc1ccc(OC)c(OCCc2cccs2)c1` showed an IC50 in assay [1] above 1000 nM.

In the case of `CCCN(CCc1ccc(OC)c(OCCc2ccccc2)c1)CCC(C)C`, the IC50 in assay [1] worked out at 680 nM; in assay [2], 2.9 nM.

With `CCCN(CCC)CCc1ccc(Cl)cc1OCCc1ccccc1`, the IC50 in assay [1] was above 1000 nM.

For `CCCN(CCC)CCc1ccccc1OCCc1ccccc1`, the 50% inhibitory concentration (IC50) was 436 nM in assay [1] and 15 nM in assay [2].

As for `Clc1ccc(OCCc2ccccc2)c(CCN2CCCC2)c1`, the IC50 worked out at 69 nM in assay [1] and 36 nM in assay [2].

With `CCCN(CCC)CCc1ccc(OC)c2c1-c1ccccc1CO2`, the IC50 in assay [1] is above 1000 nM; in assay [2], 990 nM.

Take `CCCN(CCC)CCc1cc(Cl)cc(Cl)c1OCCc1ccccc1`: the values for the concentration for half-maximal inhibition (IC50) in assay [1] and in assay [2] were above 1000 nM and 281 nM, respectively.

`CCCN(CCC)CCc1ccc(OC)c(OCCCc2ccccc2)c1` registered a concentration for half-maximal inhibition (IC50) in assay [1] above 1000 nM.

On to `CCCN(CCC)CCc1cccc(F)c1OCCc1ccccc1`, for which the half-maximal inhibitory concentration (IC50) was above 1000 nM in assay [1] and 22 nM in assay [2].

Regarding `Clc1ccc(OCCc2ccccc2)c(CCCN2CCN(c3ncccn3)CC2)c1`, the IC50 in assay [1] was found to be 115 nM; in assay [2] it was 169 nM.

Consider `CCCCCCN(CCC)CCc1ccc(OC)c(OCCc2ccccc2)c1`, for which the IC50 in assay [1] worked out at 619 nM; in assay [2], 1.8 nM.

Take `CCCN(CCC)CCc1cc(F)ccc1OCCc1ccccc1`: the IC50 in assay [1] is above 1000 nM; in assay [2], 13 nM.

For the molecule `COc1ccc(CCN2CCN(c3ccccc3OC)CC2)cc1OCCc1ccccc1`, the IC50 in assay [1] came to 11 nM; in assay [2], 25 nM.

In assay [1], `Clc1ccc(OCCc2ccccc2)c(CCCN2CCN(c3ccccc3)CC2)c1` gave an IC50 of 180 nM.

Consider `COc1ccccc1N1CCN(CCCc2cc(Cl)ccc2OCCc2ccccc2)CC1`, for which the IC50 is 16 nM in assay [1] and 319 nM in assay [2].

As for `CCCN(CCC)CCCCc1cc(Cl)ccc1OCCc1ccccc1`, the half-maximal inhibitory concentration (IC50) in assay [1] is above 1000 nM; in assay [2] it was 26 nM.

Molecule `COc1ccc(CCN)cc1OCCc1ccccc1` had an IC50 in assay [1] above 1000 nM.

Regarding `CCCN(CCC)CCc1ccc(OC)c(OCCc2ccc(F)cc2)c1`, the IC50 in assay [1] is above 1000 nM; in assay [2], 1 nM.

Molecule `CCCN(CCC)CCc1ccc(OC)c(OCCc2cccc(Cl)c2)c1` showed an IC50 in assay [1] above 1000 nM.

With `Clc1ccc(OCCc2ccccc2)c(CCN2CCN(c3ncccn3)CC2)c1`, the 50% inhibitory concentration (IC50) in assay [1] was 143 nM; in assay [2], above 1000 nM.

Consider `CCCN(CCC)CCc1ccc(O)c2c1-c1ccccc1CO2`, for which the results for the IC50 in assay [1] and in assay [2] were above 1000 nM and 558 nM, respectively.

Turning to `COc1cccc(CCN2CCOCC2)c1OCCc1ccccc1`, the values for the IC50 in assay [1] and in assay [2] were above 1000 nM and 373 nM, respectively.

Consider `CCCN(CCCO)CCc1ccc(OC)c(OCCc2ccccc2)c1`, for which the figures for the 50% inhibitory concentration (IC50) in assay [1] and in assay [2] were above 1000 nM and 19 nM, respectively.

In the case of `Clc1ccc(OCCc2ccccc2)c(CCCN2CCN(c3ccccn3)CC2)c1`, the 50% inhibitory concentration (IC50) was found to be 93 nM in assay [1] and 118 nM in assay [2].

`COc1ccc(CCN2CCOCC2)cc1OCCc1ccccc1`: the half-inhibitory concentration (IC50) in assay [1] and in assay [2] was above 1000 nM throughout.

As for `CCCN(CCC)CCc1ccc(OC)c(OCCc2ccc(OC)cc2)c1`, the concentration for half-maximal inhibition (IC50) in assay [1] was above 1000 nM; in assay [2] it was 1 nM.

Take `CCCN(CCC)CCc1ccc(OC)c(OCc2ccccc2)c1.O=C(O)C(=O)O`: the IC50 in assay [1] is above 1000 nM; in assay [2], 28 nM.

As to `OC(CCCN1CCN(c2ncc(F)cn2)CC1)c1ccc(F)cc1` (stereo not drawn) [BMY-14802], the IC50 in assay [1] is above 1000 nM. The molecule also yielded an ED25 in assay [3] of 7.6 mg/kg.

For `Cc1cccc(N2CCN(CCCc3cc(Cl)ccc3OCCc3ccccc3)CC2)n1`, the IC50 in assay [1] came to 293 nM; in assay [2], 415 nM.

`CCCN(CCC)CCc1ccc(O)c(OCCc2ccccc2)c1` showed an IC50 in assay [1] above 1000 nM.

As for `COc1ccc(CCN2CCN(c3ccccn3)CC2)cc1OCCc1ccccc1`, the figures for the IC50 in assay [1] and in assay [2] were 295 nM and 112 nM, respectively.

For the molecule `COc1cccc(CCN2CCN(c3ccccc3)CC2)c1OCCc1ccccc1`, the IC50 in assay [1] amounted to 66 nM; in assay [2], 328 nM.

As for `CCCNCCc1ccc(OC)c(OCCc2ccccc2)c1`, the IC50 in assay [1] is above 1000 nM.

For `CCCN(CCC)CCc1ccc(OCCc2ccccc2)cc1OC`, in assay [1], the half-inhibitory concentration (IC50) was above 1000 nM.

As to `Clc1ccc(OCCc2ccccc2)c(CCN2CCN(c3ccccn3)CC2)c1`, the IC50 in assay [1] is 51 nM; in assay [2] it was above 1000 nM.

Consider `CCCN(CCC)CCCc1cccc(OC)c1OCCc1ccccc1`, for which the IC50 in assay [1] was above 1000 nM; in assay [2], 13 nM.

As to `CCCN(CCC)CCc1cc(Cl)ccc1OCc1ccccc1`, the IC50 was found to be 337 nM in assay [1] and 118 nM in assay [2].

Turning to `CCCN(CCC)CCc1cc(Br)cc(Br)c1OCCc1ccccc1`, the 50% inhibitory concentration (IC50) in assay [1] was above 1000 nM; in assay [2], 774 nM.

Take `CCCN(CCC)CCc1ccc(OCCc2ccccc2)c(O)c1`: the concentration for half-maximal inhibition (IC50) is above 1000 nM in assay [1] and 25 nM in assay [2].

In the case of `CCCN(CCC)CCc1cc(Cl)ccc1OCCCc1ccccc1`, the results for the concentration for half-maximal inhibition (IC50) in assay [1] and in assay [2] were 876 nM and 56 nM, respectively.

In assay [1], `COc1ccc(CCN2CCCC2)cc1OCCc1ccccc1` registered an IC50 above 1000 nM.

On to `COc1cccc(CCN2CCN(c3ccccn3)CC2)c1OCCc1ccccc1`, for which the IC50 is 137 nM in assay [1] and above 1000 nM in assay [2].

Take `COc1ccccc1N1CCN(CCc2cc(Cl)ccc2OCCc2ccccc2)CC1`: the IC50 was found to be 88 nM in assay [1] and 640 nM in assay [2].

For the molecule `CN1CCc2cccc3c2[C@H]1Cc1ccc(O)c(O)c1-3` [APOMORPHINE], the IC50 in assay [2] was above 1000 nM.

Regarding `CCCN(CCC)CCc1ccc(OCCc2ccccc2)c(OC)c1`, the IC50 in assay [1] is above 1000 nM; in assay [2], 12 nM.

As to `CCCN(CCC)CCc1cc(Br)ccc1OCCCc1ccccc1`, the concentration for half-maximal inhibition (IC50) in assay [1] came to 685 nM; in assay [2], 44 nM.

For `Clc1ccc(OCCc2ccccc2)c(CCN2CCOCC2)c1`, the IC50 in assay [1] is 163 nM; in assay [2], 308 nM.

As for `CCCN(CCC)CCc1ccc(OC)c(OCCc2ccc(OC)c(OC)c2)c1`, the IC50 in assay [2] worked out at 67 nM.

As for `CCCN(CCC)CCc1cccc(OC)c1OCCCc1ccccc1`, the half-inhibitory concentration (IC50) in assay [1] is above 1000 nM; in assay [2], 1.7 nM.

The record behind these values is ChEMBL document CHEMBL1132700, “Design, synthesis, structure-activity relationships, and biological characterization of novel arylalkoxyphenylalkylamine sigma ligands as potential antipsychotic drugs” (J Med Chem, 1999).
